Experimental data published in ChEMBL document CHEMBL5058577, “EUbOPEN Chemogenomics Library 2 (Multiplex)” (2022).

System: HEK-293T
Test: Multiplex assay against HEK293T
Assay type: toxicity, cell-based
Details: human
How it was run: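 With compound added, live cells were imaged on a CQ1 microscope at 37°C and 5% CO2; staining with Hoechst33342, BioTracker Green Microtubule Cytoskeleton Dye, MitoTracker Red and Annexin V Alexa Fluor 680 had been done at seeding. The CellPathfinder machine-learning gating scheme split cells into Hoechst high-intensity objects or normal cells, normal cells into healthy, pyknosed or fragmented nuclei, and pyknosed cells into mitotic or apoptotic. The tubulin, mitochondrial-mass and membrane-permeability phenotypes are per cents of healthy-nucleus cells.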

[1] = 12 h, 1 µM, compound concentration 1 uM, replicate 1
[2] = 12 h, 1 µM, compound concentration 1 uM, replicate 2
[3] = 12 h, 10 µM, compound concentration 10 uM, replicate 1
[4] = 12 h, 10 µM, compound concentration 10 uM, replicate 2
[5] = 24 h, 1 µM, compound concentration 1 uM, replicate 1
[6] = 24 h, 1 µM, compound concentration 1 uM, replicate 2
[7] = 24 h, 10 µM, compound concentration 10 uM, replicate 1
[8] = 24 h, 10 µM, compound concentration 10 uM, replicate 2
[9] = 48 h, 1 µM, compound concentration 1 uM, replicate 1
[10] = 48 h, 1 µM, compound concentration 1 uM, replicate 2
[11] = 48 h, 10 µM, compound concentration 10 uM, replicate 1
[12] = 48 h, 10 µM, compound concentration 10 uM, replicate 2

COc1c(Nc2ccc(S(C)(=O)=O)nc2C)ncnc1OC1CCN(C(=O)OC(C)C)CC1 [ADP-597]
Population Apoptotic (%) [1]: 29% | Population Fragmented Nuclei (%) [1]: 5% | Population Healthy Nuclei (%) [1]: 78% | Population Hoechst High Intensity Objects (%) [1]: 6% | Population Membrane Permeable-Phenotype (%) [1]: 0% | Population Mitochondria Different-Phenotype (%) [1]: 47% | Population Mitotic Cells (%) [1]: 70% | Population Normal (%) [1]: 93% | Population Pyknosed Nuclei (%) [1]: 16% | Population Tubulin-Different-Phenotype (%) [1]: 36% | Total Cell Count [1]: 430 | Population Apoptotic (%) [2]: 38% | Population Fragmented Nuclei (%) [2]: 4% | Population Healthy Nuclei (%) [2]: 80% | Population Hoechst High Intensity Objects (%) [2]: 3% | Population Mitochondria Different-Phenotype (%) [2]: 62% | Population Mitotic Cells (%) [2]: 62% | Population Normal (%) [2]: 96% | Population Pyknosed Nuclei (%) [2]: 14% | Population Tubulin-Different-Phenotype (%) [2]: 25% | Total Cell Count [2]: 347 | Population Apoptotic (%) [3]: 47% | Population Fragmented Nuclei (%) [3]: 7% | Population Healthy Nuclei (%) [3]: 75% | Population Hoechst High Intensity Objects (%) [3]: 8% | Population Membrane Permeable-Phenotype (%) [3]: 0% | Population Mitochondria Different-Phenotype (%) [3]: 70% | Population Mitotic Cells (%) [3]: 52% | Population Normal (%) [3]: 91% | Population Pyknosed Nuclei (%) [3]: 17% | Population Tubulin-Different-Phenotype (%) [3]: 44% | Total Cell Count [3]: 302 | Population Healthy Nuclei (%) [4]: 72% | Population Hoechst High Intensity Objects (%) [4]: 25% | Population Mitochondria Different-Phenotype (%) [4]: 71% | Population Normal (%) [4]: 74% | Population Pyknosed Nuclei (%) [4]: 20% | Population Tubulin-Different-Phenotype (%) [4]: 36% | Total Cell Count [4]: 238 | Population Apoptotic (%) [5]: 23% | Population Fragmented Nuclei (%) [5]: 7% | Population Healthy Nuclei (%) [5]: 81% | Population Hoechst High Intensity Objects (%) [5]: 2% | Population Membrane Permeable-Phenotype (%) [5]: 0% | Population Mitochondria Different-Phenotype (%) [5]: 20% | Population Mitotic Cells (%) [5]: 76% | Population Normal (%) [5]: 97% | Population Pyknosed Nuclei (%) [5]: 11% | Population Tubulin-Different-Phenotype (%) [5]: 16% | Total Cell Count [5]: 587 | Population Apoptotic (%) [6]: 30% | Population Fragmented Nuclei (%) [6]: 6% | Population Healthy Nuclei (%) [6]: 84% | Population Hoechst High Intensity Objects (%) [6]: 3% | Population Membrane Permeable-Phenotype (%) [6]: 1% | Population Mitochondria Different-Phenotype (%) [6]: 34% | Population Mitotic Cells (%) [6]: 69% | Population Normal (%) [6]: 96% | Population Pyknosed Nuclei (%) [6]: 9% | Population Tubulin-Different-Phenotype (%) [6]: 15% | Total Cell Count [6]: 447 | Population Apoptotic (%) [7]: 44% | Population Fragmented Nuclei (%) [7]: 9% | Population Healthy Nuclei (%) [7]: 74% | Population Hoechst High Intensity Objects (%) [7]: 7% | Population Membrane Permeable-Phenotype (%) [7]: 0% | Population Mitochondria Different-Phenotype (%) [7]: 58% | Population Mitotic Cells (%) [7]: 55% | Population Normal (%) [7]: 92% | Population Pyknosed Nuclei (%) [7]: 15% | Population Tubulin-Different-Phenotype (%) [7]: 38% | Total Cell Count [7]: 355 | Population Apoptotic (%) [8]: 63% | Population Fragmented Nuclei (%) [8]: 11% | Population Healthy Nuclei (%) [8]: 71% | Population Hoechst High Intensity Objects (%) [8]: 21% | Population Mitochondria Different-Phenotype (%) [8]: 54% | Population Mitotic Cells (%) [8]: 36% | Population Normal (%) [8]: 78% | Population Pyknosed Nuclei (%) [8]: 17% | Population Tubulin-Different-Phenotype (%) [8]: 25% | Total Cell Count [8]: 300 | Population Apoptotic (%) [9]: 25% | Population Fragmented Nuclei (%) [9]: 13% | Population Healthy Nuclei (%) [9]: 78% | Population Hoechst High Intensity Objects (%) [9]: 2% | Population Membrane Permeable-Phenotype (%) [9]: 0% | Population Mitochondria Different-Phenotype (%) [9]: 18% | Population Mitotic Cells (%) [9]: 75% | Population Normal (%) [9]: 97% | Population Pyknosed Nuclei (%) [9]: 8% | Population Tubulin-Different-Phenotype (%) [9]: 13% | Total Cell Count [9]: 924 | Population Apoptotic (%) [10]: 36% | Population Healthy Nuclei (%) [10]: 77% | Population Hoechst High Intensity Objects (%) [10]: 5% | Population Membrane Permeable-Phenotype (%) [10]: 1% | Population Mitochondria Different-Phenotype (%) [10]: 23% | Population Mitotic Cells (%) [10]: 63% | Population Normal (%) [10]: 94% | Population Pyknosed Nuclei (%) [10]: 9% | Population Tubulin-Different-Phenotype (%) [10]: 14% | Total Cell Count [10]: 590 | Population Apoptotic (%) [11]: 35% | Population Fragmented Nuclei (%) [11]: 15% | Population Healthy Nuclei (%) [11]: 73% | Population Hoechst High Intensity Objects (%) [11]: 4% | Population Membrane Permeable-Phenotype (%) [11]: 0% | Population Mitochondria Different-Phenotype (%) [11]: 38% | Population Mitotic Cells (%) [11]: 64% | Population Normal (%) [11]: 95% | Population Pyknosed Nuclei (%) [11]: 11% | Population Tubulin-Different-Phenotype (%) [11]: 23% | Total Cell Count [11]: 494 | Population Apoptotic (%) [12]: 43% | Population Fragmented Nuclei (%) [12]: 13% | Population Hoechst High Intensity Objects (%) [12]: 10% | Population Mitochondria Different-Phenotype (%) [12]: 32% | Population Mitotic Cells (%) [12]: 56% | Population Normal (%) [12]: 89% | Population Pyknosed Nuclei (%) [12]: 12% | Population Tubulin-Different-Phenotype (%) [12]: 18% | Total Cell Count [12]: 392
